ASAP1 GAP inh – inhibitors of human ASAP1 ArfGAP activity; inhibition, % at 16.5 µM; actives 0.19% (n = 360,000); ASAP1-stimulated ARF1 GTP hydrolysis, GDP FP detection; in the data active means inhibition above about 25%;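 further: 0% = vehicle with enzyme and substrate and 100% = no enzyme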
Target sequence (Q9ULH1 325-724 limits assumed): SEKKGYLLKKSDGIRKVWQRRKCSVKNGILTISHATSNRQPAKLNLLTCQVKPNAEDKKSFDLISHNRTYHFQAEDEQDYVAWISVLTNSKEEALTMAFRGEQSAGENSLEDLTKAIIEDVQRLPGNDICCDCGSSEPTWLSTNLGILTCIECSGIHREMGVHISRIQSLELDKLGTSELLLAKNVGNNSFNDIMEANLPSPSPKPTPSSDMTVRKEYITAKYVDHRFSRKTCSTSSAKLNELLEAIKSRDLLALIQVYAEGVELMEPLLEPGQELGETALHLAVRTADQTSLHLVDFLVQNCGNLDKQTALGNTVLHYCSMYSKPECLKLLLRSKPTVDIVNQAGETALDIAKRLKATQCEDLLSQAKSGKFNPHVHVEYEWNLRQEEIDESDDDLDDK
ARFGAP1 inh – rat ARFGAP1 inhibition; Q62848; Arfgap1-stimulated ARF1 GTP hydrolysis, GDP FP detection; inhibition, % at 16.5 µM; actives 0.26% (n = 360,000); AID 651572;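 active means inhibition above a per-plate limit, mean inhibition of low control wells plus 3 SD, cut at about 25% in these data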;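 further: 0% = DMSO wells with enzyme and 100% = wells lacking Arfgap1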
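Assay system: purified rat His6-Arfgap1 residues 1-136 (GAP domain); Reagent: human Δ17 ARF1 bound to GTP; Dosing: 16.5 µM single point, 1.26% DMSO; Times: GTP hydrolysis reaction 2 h at 25 °C; Signal: FP, GDP Alexa 633 tracer displaced from anti-GDP antibody, 620/688 nm; Measure: % inhibition from polarization.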
EBNA-1 inhibitor – blocks EBNA-1 binding to DNA; AID 1950; EBNA-1 DNA binding, fluorescence polarization; actives 0.34% (n = 300,000); inhibition, % at 14.8 µM; in the data active means inhibition above about 28%
ZTA DNA inh – ZTA (EBV) inhibition in EBNA-1 counter-screen. P03206. ZTA-DNA binding, fluorescence polarization. inhibition, % at 11 µM. actives 0.15% (n = 320,000). AID 2234; in the data active means inhibition above about 33%
EBNA-1 confirm – EBNA-1 (EBV) inhibition, confirmation; shares compounds with EBNA-1 inhibitor; Recombinant EBNA-1 DBD, Cy5-DNA fluorescence polarization; inhibition, % at 14.8 µM; actives 35% (n = 830); AID 2292;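 active means mean inhibition across replicates above a set limit taken from the earlier primary screen, cut at about 28% in these data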;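 further: plate controls were EBNA-1 protein with DMSO for no effect and wells lacking EBNA-1 for full effect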
ZTA DNA inh trip – ZTA (EBV) inhibition, triplicate counter-screen; shares compounds with EBNA-1 inhibitor; Zta-ZRE DNA binding, Cy5 fluorescence polarization; inhibition, % at 11.1 µM; 830 tested, under 10 active; AID 2328;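 active means mean inhibition over triplicates above a set limit taken from the primary EBNA-1 screen, cut at about 37% in these data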;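 further: purified full length Zta protein with Cy5 labeled ZRE DNA probe; 0% = Zta with DMSO and 100% = wells lacking Zta protein; inhibitors lower polarization by freeing the labeled DNA probe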
The depositor's hits bear a star; . = no result shown; + = active, no number. Shown are actives, neighbours in structure and some others; about 0.75% of the full set was active somewhere.

SMILES	ASAP1 GAP inh	ARFGAP1 inh	EBNA-1 inhibitor	ZTA DNA inh	EBNA-1 confirm	ZTA DNA inh trip
O=C(CSc1ncnc2c1oc1ccccc12)Nc1cccc(F)c1	2	6	34*	-10	54*	9
O=C(COC(=O)/C=C/c1ccccc1)Nc1cc(C(F)(F)F)ccc1N1CCOCC1	-17	19	55*	-11	75*	-8
CCC(=O)Nc1ccc(Cl)c(NC(=S)NC(=O)c2cc3ccccc3o2)c1	-1	7	39*	-3	18	3
Cc1ccc2cccc(NC(=S)NC(=O)c3ccnn3C)c2n1	-5	-1	40*	-21	32*	5
O=c1c2[nH]c3ccccc3c2ncn1Cc1ccco1	12	0	-21	14	.	.
CCOP(=O)(c1ccccc1)C(O)c1ccc(F)cc1 (configuration not stated)	-1	-6	103*	1	9	11
Cc1ccc(S(=O)(=O)N2CCC(C(=O)OCC(=O)N3CCc4ccccc43)CC2)cc1	16	2	33*	-7	7	2
CC(=O)c1ccc(NC(=S)NC(=O)Cc2ccc(Cl)cc2)cc1	-8	9	31*	4	43*	-1
Cc1cc(C(=O)OCC(=O)Nc2nc(-c3ccccc3)cs2)c(C)o1	-3	-15	34*	7	10	-10
C[C@H](NC(=O)c1nc[nH]c1C(=O)N1CCN(C(=O)OC(C)(C)C)CC1)C(=O)OCc1ccccc1	0	0	-2	-17	.	.
COc1cc(-c2c(C(=O)c3ccccc3)[nH]c(N)c2C(=O)NCCc2c[nH]c3ccccc23)ccc1F	10	12	.	.	.	.
COC(=O)C1=C(C)N(Cc2cccc(C(F)(F)F)c2)C(=NCc2ccc(C(F)(F)F)cc2)NC1c1ccc(F)cc1 (configuration not stated)	5	20	.	.	.	.
Clc1cccc(CN2CCN(c3ncc(Cc4ccccc4)cn3)CC2)c1Cl	-1	-3	.	.	.	.
O=C(/C=C/c1cccs1)Nc1ccc(N2CCOCC2)c(S(=O)(=O)Nc2ccccc2Cl)c1	8	4	6	11	.	.
O=C(NC(=S)NCc1nc2ccccc2[nH]1)c1ccc(F)cc1	11	4	33*	20	-13	-12
CC(=O)Nc1ccc(S(=O)(=O)N2CCN(Cc3nc4sc(C)c(C)c4c(=O)[nH]3)CC2)cc1	6	2	27*	0	55*	0
Cc1ccc(-c2nn3c(C)nnc3s2)cc1NC(=O)c1ccc(-c2ccc(Cl)cc2Cl)o1	16	14	37*	13	2	-11
Cc1ccc(-c2csc(NC(=O)CSc3ncn(-c4ccccc4)n3)n2)cc1	9	6	41*	14	0	-2
Cc1ccc2[nH]cc(/C=C/c3cc[n+](C)cc3)c2c1	-8	4	.	.	.	.
COc1ccc(/C=C2\Oc3cc(OCC(=O)N4CCC(C(=O)O)CC4)ccc3C2=O)c(OC)c1	.	.	6	-10	.	.
CC(=O)Nc1ccc(S(=O)(=O)N2CCN(Cc3ccncc3)CC2)cc1	-6	11	-4	-18	.	.
COc1cccc(N2CCN(S(=O)(=O)c3ccc(-c4cnc(C5CC5)o4)cc3)CC2)c1	5	-5	91*	-5	84*	2
COC(=O)c1cc(Nc2cc(C)c3c(O)cccc3n2)cc(C(=O)OC)c1	1	12	-13	-10	.	.
CCOC(=O)c1ccc(-c2csc(NC(=O)CN3CCC(C)CC3)n2)cc1	1	-7	43*	-12	70*	-1
CCn1c(Cc2ccccc2)nnc1SCC(=O)Nc1ccc2c(c1)OCCO2	7	-8	29*	-1	-1	4
Cc1cccc(N(CC(=O)N2CCN(c3ccccc3F)CC2)S(C)(=O)=O)c1	9	-6	-2	-8	.	.
Cc1ccc(CN(c2ccc(C(=O)NCc3ccc4c(c3)OCO4)cc2)S(C)(=O)=O)cc1	16	4	35*	2	14	-3
O=C(Cn1nnc(-c2ccc(CN3CCOCC3)cc2)n1)Nc1nc(-c2ccccc2)cs1	6	-17	48*	-2	5	7
Cc1cc(N2CCN(C(=O)OC(C)(C)C)C[C@@H]2C)ccc1N1CCN(Cc2ccccc2)[C@@H](C)C1	-5	0	.	.	.	.
